Test results as given in ChEMBL document CHEMBL3352314, “Synthesis and antiproliferative activity of 8-hydroxyquinoline derivatives containing a 1,2,3-triazole moiety” (Eur J Med Chem, 2014).
Converted amounts (≈) assume the structure as drawn.

How the values were obtained:
HaCaT [1] = experiment: Selectivity index, ratio of GI50 for human HaCaT cells to GI50 for human MCF7 cells; assay type: functional
U-251 = experiment: Antiproliferative activity against human U251 cells assessed as growth inhibition after 48 hrs by sulforhodamine B assay; assay type: functional; settings: U-251, 48 h
Procedure, shortened: (§1)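 Cells in RPMI with penicillin:streptomycin added, exposed 48 h at 37 °C, 5% CO2 to 0.25, 2.5, 25 and 250 µg/mL compound in DMSO/RPMI (0.1% v/v). Doxorubicin (0.025–25 µg/mL) served as positive control. Cells were then fixed with 50% TCA and stained with sulforhodamine B, with protein read at 540 nm. Growth = 100×(T−T0)/(C−T0), using T0 and 48 h readings. GI50 was obtained by non-linear regression. Done in triplicate.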

[2] = Antiproliferative activity against human PC3 cells assessed as growth inhibition after 48 hrs by sulforhodamine B assay; assay type: functional; settings: PC-3, 48 h; procedure, shortened: as §1
NCI/ADR-RES = experiment: Antiproliferative activity against human NCI/ADR-RES cells assessed as growth inhibition after 48 hrs by sulforhodamine B assay; assay type: functional; procedure, shortened: as §1
NCI-H460 [3] = experiment: Antiproliferative activity against human NCI-H460 cells assessed as growth inhibition after 48 hrs by sulforhodamine B assay; assay type: functional; settings: NCI-H460, 48 h; procedure, shortened: as §1
786-0 = experiment: Antiproliferative activity against human 786-0 cells assessed as growth inhibition after 48 hrs by sulforhodamine B assay; assay type: functional; settings: 786-0, 48 h; procedure, shortened: as §1
HaCaT [4] = experiment: Selectivity index, ratio of GI50 for human HaCaT cells to GI50 for human PC3 cells; assay type: functional
[5] = Antiproliferative activity against human OVCAR3 cells assessed as growth inhibition after 48 hrs by sulforhodamine B assay; assay type: functional; settings: OVCAR-3, 48 h; procedure, shortened: as §1
HaCaT [6] = experiment: Selectivity index, ratio of GI50 for human HaCaT cells to GI50 for human U251 cells; assay type: functional
HaCaT [7] = experiment: Selectivity index, ratio of GI50 for human HaCaT cells to GI50 for human NCI/ADR-RES cells; assay type: functional
HaCaT [8] = experiment: Selectivity index, ratio of GI50 for human HaCaT cells to GI50 for human 786-0 cells; assay type: functional
HaCaT [9] = experiment: Selectivity index, ratio of GI50 for human HaCaT cells to GI50 for human OVCAR3 cells; assay type: functional
NCI-H460 [10] = experiment: Selectivity index, ratio of GI50 for human HaCaT cells to GI50 for human NCI-H460 cells; assay type: functional
MCF7 = experiment: Antiproliferative activity against human MCF7 cells assessed as growth inhibition after 48 hrs by sulforhodamine B assay; assay type: functional; settings: MCF7, 48 h; procedure, shortened: as §1
[11] = Antiproliferative activity against human HaCaT cells assessed as growth inhibition after 48 hrs by sulforhodamine B assay; assay type: cell-based; procedure, shortened: as §1

Compound	RatioGI50 (HaCaT [1])	GI50 (U-251)	GI50 [2]	GI50 (NCI/ADR-RES)	GI50 (NCI-H460 [3])	GI50 (786-0)	RatioGI50 (HaCaT [4])	GI50 [5]	RatioGI50 (HaCaT [6])	RatioGI50 (HaCaT [7])	RatioGI50 (HaCaT [8])	RatioGI50 (HaCaT [9])	RatioGI50 (NCI-H460 [10])	GI50 (MCF7)	GI50 at 48 h [11]
c1ccc(Cn2cc(CCCOc3cccc4cccnc34)nn2)cc1	1	25.2 µg/mL (≈ 73.2 µM)	16.8 µg/mL (≈ 48.8 µM)	10.4 µg/mL (≈ 30.2 µM)	28.6 µg/mL (≈ 83 µM)	25 µg/mL (≈ 72.6 µM)	0.8	24.3 µg/mL (≈ 70.6 µM)	0.5	1.2	0.5	0.5	0.4	12.7 µg/mL (≈ 36.9 µM)	12.7 µg/mL (≈ 36.9 µM)
c1cncc(CCCn2cc(CCCOc3cccc4cccnc34)nn2)c1	0.9	25.1 µg/mL (≈ 67.2 µM)	26.7 µg/mL (≈ 71.5 µM)	12.5 µg/mL (≈ 33.5 µM)	44.3 µg/mL (≈ 119 µM)	69.4 µg/mL (≈ 186 µM)	0.9	39.1 µg/mL (≈ 105 µM)	1	2	0.4	0.6	0.6	27.8 µg/mL (≈ 74.4 µM)	25 µg/mL (≈ 66.9 µM)
Clc1cc(Cl)c(Cn2cc(CCCOc3cccc4cccnc34)nn2)c(Cl)c1	1.8	3.1 µg/mL (≈ 6.92 µM)	2.8 µg/mL (≈ 6.25 µM)	2.8 µg/mL (≈ 6.25 µM)	7.4 µg/mL (≈ 16.5 µM)	5.6 µg/mL (≈ 12.5 µM)	1.9	11.4 µg/mL (≈ 25.5 µM)	1.7	1.9	0.9	0.5	0.7	2.9 µg/mL (≈ 6.48 µM)	5.3 µg/mL (≈ 11.8 µM)
O=C(Cn1cc(CCCOc2cccc3cccnc23)nn1)OCc1ccc(F)c(F)c1	0.8	26.5 µg/mL (≈ 60.4 µM)	2.9 µg/mL (≈ 6.61 µM)	4.9 µg/mL (≈ 11.2 µM)	29.2 µg/mL (≈ 66.6 µM)	26.1 µg/mL (≈ 59.5 µM)	7.4	15.1 µg/mL (≈ 34.4 µM)	0.8	4.4	0.8	1.4	0.7	27.2 µg/mL (≈ 62 µM)	21.4 µg/mL (≈ 48.8 µM)
Clc1ccc(Br)cc1Cn1cc(CCCOc2cccc3cccnc23)nn1	0.5	8.7 µg/mL (≈ 19 µM)	8.2 µg/mL (≈ 17.9 µM)	2.5 µg/mL (≈ 5.46 µM)	7.9 µg/mL (≈ 17.3 µM)	> 250 µg/mL	0.6	8 µg/mL (≈ 17.5 µM)	0.6	2	–	0.6	0.6	9.6 µg/mL (≈ 21 µM)	4.9 µg/mL (≈ 10.7 µM)
Ic1ccc(Cn2cc(CCCOc3cccc4cccnc34)nn2)cc1	>10	> 250 µg/mL	24.7 µg/mL (≈ 52.5 µM)	> 250 µg/mL	24.6 µg/mL (≈ 52.3 µM)	22.6 µg/mL (≈ 48.1 µM)	>10.1	24.7 µg/mL (≈ 52.5 µM)	–	–	>11.1	>10.1	>10.2	25 µg/mL (≈ 53.2 µM)	> 250 µg/mL
Clc1ccc(Cn2cc(CCCOc3cccc4cccnc34)nn2)cc1	0.7	3.4 µg/mL (≈ 8.97 µM)	3.6 µg/mL (≈ 9.5 µM)	11.6 µg/mL (≈ 30.6 µM)	11.2 µg/mL (≈ 29.6 µM)	2.8 µg/mL (≈ 7.39 µM)	1.2	8.1 µg/mL (≈ 21.4 µM)	1.2	0.4	1.5	0.5	0.4	6.2 µg/mL (≈ 16.4 µM)	4.2 µg/mL (≈ 11.1 µM)
Brc1ccc(Cn2cc(CCCOc3cccc4cccnc34)nn2)cc1	1	8.4 µg/mL (≈ 19.8 µM)	8.4 µg/mL (≈ 19.8 µM)	25.8 µg/mL (≈ 60.9 µM)	11.7 µg/mL (≈ 27.6 µM)	25.9 µg/mL (≈ 61.2 µM)	3.5	27.2 µg/mL (≈ 64.3 µM)	3.5	1.1	1.1	1.1	2.5	28 µg/mL (≈ 66.1 µM)	29.2 µg/mL (≈ 69 µM)
Fc1ccc(Cn2cc(CCCOc3cccc4cccnc34)nn2)cc1	9.8	20.7 µg/mL (≈ 57.1 µM)	20.1 µg/mL (≈ 55.5 µM)	49.4 µg/mL (≈ 136 µM)	34.4 µg/mL (≈ 94.9 µM)	195 µg/mL (≈ 538 µM)	5.7	23.1 µg/mL (≈ 63.7 µM)	5.6	2.3	0.6	5	3.3	11.7 µg/mL (≈ 32.3 µM)	115 µg/mL (≈ 318 µM)
CC1(C)O[C@H]2[C@@H](O1)[C@@H](Cn1cc(CCCOc3cccc4cccnc34)nn1)O[C@@H]1OC(C)(C)O[C@@H]12	11.3	24.3 µg/mL (≈ 48.9 µM)	16.2 µg/mL (≈ 32.6 µM)	28.6 µg/mL (≈ 57.6 µM)	30.1 µg/mL (≈ 60.6 µM)	30.8 µg/mL (≈ 62 µM)	1.8	< 0.25 µg/mL	1.2	1	0.9	>117.6	1	2.6 µg/mL (≈ 5.24 µM)	29.4 µg/mL (≈ 59.2 µM)
Fc1ccc(Cn2cc(CCCOc3cccc4cccnc34)nn2)cc1F	1.9	18.2 µg/mL (≈ 47.8 µM)	6.6 µg/mL (≈ 17.4 µM)	42.1 µg/mL (≈ 111 µM)	23.7 µg/mL (≈ 62.3 µM)	8.5 µg/mL (≈ 22.3 µM)	6.3	63.5 µg/mL (≈ 167 µM)	2.3	1	4.9	0.7	1.8	21.3 µg/mL (≈ 56 µM)	41.7 µg/mL (≈ 110 µM)
FC(F)(F)Oc1ccc(Cn2cc(CCCOc3cccc4cccnc34)nn2)cc1	1.3	9.8 µg/mL (≈ 22.9 µM)	5 µg/mL (≈ 11.7 µM)	5.5 µg/mL (≈ 12.8 µM)	10.4 µg/mL (≈ 24.3 µM)	7.9 µg/mL (≈ 18.4 µM)	0.8	24.5 µg/mL (≈ 57.2 µM)	0.4	0.7	0.5	0.2	0.4	3.1 µg/mL (≈ 7.24 µM)	4 µg/mL (≈ 9.34 µM)
COc1cccc2c1C(=O)c1c(O)c3c(c(O)c1C2=O)C[C@@](O)(C(=O)CO)C[C@@H]3O[C@H]1C[C@H](N)[C@H](O)[C@H](C)O1 [DOXORUBICIN]	–	0.039 µg/mL (≈ 0.0718 µM)	3.8 µg/mL (≈ 6.99 µM)	0.54 µg/mL (≈ 0.994 µM)	< 0.025 µg/mL	0.15 µg/mL (≈ 0.276 µM)	–	0.43 µg/mL (≈ 0.791 µM)	–	–	–	–	–	0.038 µg/mL (≈ 0.0699 µM)	0.11 µg/mL (≈ 0.202 µM)
